According to PMC6140336 (Cell, 2018):

Experiments:
[1] = system: SKW3 T cells expressing TCR55; test: pERK1/2 phospho-flow cytometry, TCR55 cells; format: cell-based, human; settings: peptide-pulsed KG-1 cells or OKT3, 15 minutes, result in words
[2] = system: TCR55-transduced 58−/− T cells; test: IL-2 ELISA, TCR55-transduced cell line; format: cell-based, murine; settings: peptide-pulsed KG-1 APCs or OKT3, 24 hrs, result in words
Outline: (§1)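 58−/− cells carrying the TCR were rested overnight in complete RPMI. KG-1 APCs were pulsed with peptide for 2 h or overnight at 37 °C, washed, and mixed 1:1 with the T cells for 24 hrs at 37 °C. Secreted mouse IL-2 was measured by sandwich ELISA (avidin-HRP, TMB, H3PO4 stop) read at 450 and 570 nm. Biological and technical triplicates.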

[3] = system: TCR589-transduced 58−/− T cells; test: IL-2 ELISA, TCR589-transduced cell line; format: cell-based, murine; settings: peptide-pulsed KG-1 APCs or OKT3, 24 hrs, result in words
Outline: as §1

[4] = system: SKW3 T cells expressing TCR589; test: pERK1/2 phospho-flow cytometry, TCR589 cells; format: cell-based, human; settings: peptide-pulsed KG-1 cells or OKT3, 15 minutes, result in words
Outline: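 SKW3 cells were rested overnight. Peptide-pulsed KG-1 cells (2 h) were washed and mixed 1:1 with them (125,000 each), then co-cultured 15 min at 37 °C. Cells were fixed in 4% PFA then Cytofix (30 min, 37 °C), permeabilised in ice-cold methanol or Perm Buffer III, and stained 1 h at RT with anti-pERK1/2 (1:50) and anti-CD3. Mean pERK MFI of CD3+ cells by flow. Biological and technical triplicates.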

Substance: OKT3: anti-CD3 antibody (clone OKT3), non-specific TCR stimulus
- ERK1/2 phosphorylation (pERK) [1]: robust ERK1/2 phosphorylation
- IL-2 secretion [2]: responded similarly
- IL-2 secretion [3]: responded similarly
- ERK1/2 phosphorylation (pERK) [4]: robust ERK1/2 phosphorylation
